Assay results: ChEMBL document CHEMBL1671686, “Carbapenem-resistant KPC-2-producing Escherichia coli in a Tel Aviv Medical Center, 2005 to 2008” (2010)
Converted amounts (≈) assume the structure as drawn.

Legend:
Format in all cases: functional
[1] = test system: Escherichia coli; assay: Antimicrobial activity against Escherichia coli isolate 157 expressing beta-lactamase KPC2, CTX-M-15, TEM and PFGE cluster 3 isolated from urine of patient by agar dilution method; conditions: isolate 157, Urine
Procedure, shortened: (§1)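 Clinical carbapenem-resistant E. coli isolates collected Feb 2005–Oct 2008. Carbapenem MICs determined by agar dilution following CLSI protocols.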

[2] = test system: Escherichia coli; assay: Antimicrobial activity against Escherichia coli isolate 157T expressing beta-lactamase KPC2 and PFGE cluster 3 isolated from urine of patient by agar dilution method
Procedure, shortened: (§2)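 Transformant strains. Plasmids purified from the clinical isolates were electroporated into E. coli DH10B. Transformants were selected on LB agar with 100 μg/ml ampicillin, and colonies were PCR-screened for blaKPC before susceptibility testing.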

[3] = test system: Escherichia coli; assay: Antimicrobial activity against Escherichia coli isolate 329 expressing beta-lactamase KPC2, CTX-M-2, TEM and PFGE cluster 2 isolated from blood of patient by agar dilution method
Procedure, shortened: (§3)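 Clinical carbapenem-resistant E. coli isolates from the hospital, February 2005 to October 2008. Carbapenem MICs were determined by agar dilution following CLSI protocols.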

[4] = test system: Escherichia coli; assay: Antimicrobial activity against Escherichia coli isolate 329T expressing beta-lactamase KPC2 and PFGE cluster 2 isolated from blood of patient by agar dilution method; procedure, shortened: as §2
[5] = test system: Escherichia coli; assay: Antimicrobial activity against Escherichia coli isolate 339 expressing beta-lactamase KPC2, TEM and PFGE cluster 5 isolated from peritoneal fluid of patient by agar dilution method; procedure, shortened: as §3
[6] = test system: Escherichia coli; assay: Antimicrobial activity against Escherichia coli isolate 339T expressing beta-lactamase KPC2 and PFGE cluster 5 isolated from peritoneal fluid of patient by agar dilution method; procedure, shortened: as §2
[7] = test system: Escherichia coli; assay: Antimicrobial activity against Escherichia coli isolate 360 expressing beta-lactamase KPC2, CTX-M-15, OXA-9, TEM and PFGE cluster 1 isolated from urine of patient by agar dilution method; conditions: isolate 360, Urine; procedure, shortened: as §1
[8] = test system: Escherichia coli; assay: Antimicrobial activity against Escherichia coli isolate 360T expressing beta-lactamase KPC2, OXA-9 and PFGE cluster 1 isolated from urine of patient by agar dilution method; procedure, shortened: as §2
[9] = test system: Escherichia coli; assay: Antimicrobial activity against Escherichia coli isolate 386 expressing beta-lactamase KPC2, CTX-M-15, OXA-9, TEM and PFGE cluster 1 isolated from wound of patient by agar dilution method; procedure, shortened: as §1
[10] = test system: Escherichia coli; assay: Antimicrobial activity against Escherichia coli isolate 386T expressing beta-lactamase KPC2, OXA-9 and PFGE cluster 1 isolated from wound of patient by agar dilution method; procedure, shortened: as §2
[11] = test system: Escherichia coli; assay: Antimicrobial activity against Escherichia coli isolate 540 expressing beta-lactamase KPC2, TEM and PFGE cluster 4 isolated from synovial fluid of patient by agar dilution method; procedure, shortened: as §3
[12] = test system: Escherichia coli; assay: Antimicrobial activity against Escherichia coli isolate 543 expressing beta-lactamase KPC2, CTX-M-15, TEM and PFGE cluster 4 isolated from synovial fluid of patient by agar dilution method; procedure, shortened: as §3
[13] = test system: Escherichia coli; assay: Antimicrobial activity against Escherichia coli isolate 543T expressing beta-lactamase KPC2 and PFGE cluster 4 isolated from synovial fluid of patient by agar dilution method; procedure, shortened: as §2
[14] = test system: Escherichia coli; assay: Antimicrobial activity against Escherichia coli isolate 544 expressing beta-lactamase KPC2, TEM and PFGE cluster 4 isolated from abscess of patient by agar dilution method; procedure, shortened: as §3
[15] = test system: Escherichia coli; assay: Antimicrobial activity against Escherichia coli isolate 547 expressing beta-lactamase KPC2, TEM and PFGE cluster 4 isolated from blood of patient by agar dilution method; procedure, shortened: as §1
[16] = test system: Escherichia coli; assay: Antimicrobial activity against Escherichia coli isolate 547T expressing beta-lactamase KPC2 and PFGE cluster 4 isolated from blood of patient by agar dilution method; procedure, shortened: as §2
[17] = test system: Escherichia coli; assay: Antimicrobial activity against Escherichia coli isolate 1679 expressing beta-lactamase KPC2, SHV-12, TEM and PFGE cluster 6 isolated from peritoneal fluid of patient by agar dilution method; procedure, shortened: as §3
[18] = test system: Escherichia coli; assay: Antimicrobial activity against Escherichia coli isolate 1679T expressing beta-lactamase KPC2, TEM and PFGE cluster 6 isolated from peritoneal fluid of patient by agar dilution method; procedure, shortened: as §2
[19] = test system: Escherichia coli; assay: Antimicrobial activity against Escherichia coli DH10B by Etest; conditions: K-12 DH10B
[20] = test system: Escherichia coli; assay: Antimicrobial activity against Escherichia coli isolate 157 expressing beta-lactamase KPC2, CTX-M-15, TEM and PFGE cluster 3 isolated from urine of patient by vitek-2 method in presence of beta-lactamase inhibitor Tazobactam; conditions: isolate 157, Urine
Procedure, shortened: (§4)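 Antibiotic susceptibility of clinical carbapenem-resistant E. coli isolates (collected Feb 2005–Oct 2008) determined on the automated Vitek-2 system.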

[21] = test system: Escherichia coli; assay: Antimicrobial activity against Escherichia coli isolate 157T expressing beta-lactamase KPC2 and PFGE cluster 3 isolated from urine of patient by vitek-2 method in presence of beta-lactamase inhibitor Tazobactam
Procedure, shortened: (§5)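 Transformants were made by electroporating purified plasmids from clinical isolates into E. coli DH10B. They were selected on LB agar with 100 μg/ml ampicillin and PCR-screened for blaKPC. Susceptibility was then tested on Vitek-2.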

[22] = test system: Escherichia coli; assay: Antimicrobial activity against Escherichia coli isolate 329 expressing beta-lactamase KPC2, CTX-M-2, TEM and PFGE cluster 2 isolated from blood of patient by vitek-2 method in presence of beta-lactamase inhibitor Tazobactam; procedure, shortened: as §4
[23] = test system: Escherichia coli; assay: Antimicrobial activity against Escherichia coli isolate 329T expressing beta-lactamase KPC2 and PFGE cluster 2 isolated from blood of patient by vitek-2 method in presence of beta-lactamase inhibitor Tazobactam; procedure, shortened: as §5
[24] = test system: Escherichia coli; assay: Antimicrobial activity against Escherichia coli isolate 339 expressing beta-lactamase KPC2, TEM and PFGE cluster 5 isolated from peritoneal fluid of patient by vitek-2 method in presence of beta-lactamase inhibitor Tazobactam
Procedure, shortened: (§6)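 Clinical carbapenem-resistant E. coli isolates collected at one hospital, February 2005 to October 2008. […] Susceptibilities came from automated Vitek-2 testing.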

[25] = test system: Escherichia coli; assay: Antimicrobial activity against Escherichia coli isolate 339T expressing beta-lactamase KPC2 and PFGE cluster 5 isolated from peritoneal fluid of patient by vitek-2 method in presence of beta-lactamase inhibitor Tazobactam
Procedure, shortened: (§7)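 Test strains were E. coli DH10B transformants. Plasmids purified from the clinical isolates were electroporated in, transformants selected on LB agar with 100 μg/ml ampicillin, and colonies PCR-screened for blaKPC. Susceptibility of the transformants was then determined by automated Vitek-2 testing.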

[26] = test system: Escherichia coli; assay: Antimicrobial activity against Escherichia coli isolate 360 expressing beta-lactamase KPC2, CTX-M-15, OXA-9, TEM and PFGE cluster 1 isolated from urine of patient by vitek-2 method in presence of beta-lactamase inhibitor Tazobactam; conditions: isolate 360, Urine; procedure, shortened: as §4
[27] = test system: Escherichia coli; assay: Antimicrobial activity against Escherichia coli isolate 360T expressing beta-lactamase KPC2, OXA-9 and PFGE cluster 1 isolated from urine of patient by vitek-2 method in presence of beta-lactamase inhibitor Tazobactam; procedure, shortened: as §7
[28] = test system: Escherichia coli; assay: Antimicrobial activity against Escherichia coli isolate 386 expressing beta-lactamase KPC2, CTX-M-15, OXA-9, TEM and PFGE cluster 1 isolated from wound of patient by vitek-2 method in presence of beta-lactamase inhibitor Tazobactam; procedure, shortened: as §4
[29] = test system: Escherichia coli; assay: Antimicrobial activity against Escherichia coli isolate 386T expressing beta-lactamase KPC2, OXA-9 and PFGE cluster 1 isolated from wound of patient by vitek-2 method in presence of beta-lactamase inhibitor Tazobactam; procedure, shortened: as §7
[30] = test system: Escherichia coli; assay: Antimicrobial activity against Escherichia coli isolate 540 expressing beta-lactamase KPC2, TEM and PFGE cluster 4 isolated from synovial fluid of patient by vitek-2 method in presence of beta-lactamase inhibitor Tazobactam; procedure, shortened: as §6
[31] = test system: Escherichia coli; assay: Antimicrobial activity against Escherichia coli isolate 543 expressing beta-lactamase KPC2, CTX-M-15, TEM and PFGE cluster 4 isolated from synovial fluid of patient by vitek-2 method in presence of beta-lactamase inhibitor Tazobactam; procedure, shortened: as §4
[32] = test system: Escherichia coli; assay: Antimicrobial activity against Escherichia coli isolate 543T expressing beta-lactamase KPC2 and PFGE cluster 4 isolated from synovial fluid of patient by vitek-2 method in presence of beta-lactamase inhibitor Tazobactam; procedure, shortened: as §5
[33] = test system: Escherichia coli; assay: Antimicrobial activity against Escherichia coli isolate 544 expressing beta-lactamase KPC2, TEM and PFGE cluster 4 isolated from abscess of patient by vitek-2 method in presence of beta-lactamase inhibitor Tazobactam; procedure, shortened: as §4
[34] = test system: Escherichia coli; assay: Antimicrobial activity against Escherichia coli isolate 547 expressing beta-lactamase KPC2, TEM and PFGE cluster 4 isolated from blood of patient by vitek-2 method in presence of beta-lactamase inhibitor Tazobactam; procedure, shortened: as §6
[35] = test system: Escherichia coli; assay: Antimicrobial activity against Escherichia coli isolate 547T expressing beta-lactamase KPC2 and PFGE cluster 4 isolated from blood of patient by vitek-2 method in presence of beta-lactamase inhibitor Tazobactam; procedure, shortened: as §7
[36] = test system: Escherichia coli; assay: Antimicrobial activity against Escherichia coli isolate 1679 expressing beta-lactamase KPC2, SHV-12, TEM and PFGE cluster 6 isolated from peritoneal fluid of patient by vitek-2 method in presence of beta-lactamase inhibitor Tazobactam; procedure, shortened: as §4
[37] = test system: Escherichia coli; assay: Antimicrobial activity against Escherichia coli isolate 1679T expressing beta-lactamase KPC2, TEM and PFGE cluster 6 isolated from peritoneal fluid of patient by vitek-2 method in presence of beta-lactamase inhibitor Tazobactam; procedure, shortened: as §7
[38] = test system: Escherichia coli; assay: Antimicrobial activity against Escherichia coli DH10B by vitek-2 method in presence of beta-lactamase inhibitor Tazobactam; conditions: K-12 DH10B
Procedure, shortened: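 Plasmid-free recipient E. coli DH10B, used as the host for electroporation transformants, was tested for susceptibility on the automated Vitek-2 system.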

Compound	MIC [1] [µg/mL]	MIC [2] [µg/mL]	MIC [3] [µg/mL]	MIC [4] [µg/mL]	MIC [5] [µg/mL]	MIC [6] [µg/mL]	MIC [7] [µg/mL]	MIC [8] [µg/mL]	MIC [9] [µg/mL]	MIC [10] [µg/mL]	MIC [11] [µg/mL]	MIC [12] [µg/mL]	MIC [13] [µg/mL]	MIC [14] [µg/mL]	MIC [15] [µg/mL]	MIC [16] [µg/mL]	MIC [17] [µg/mL]	MIC [18] [µg/mL]	MIC [19] [µg/mL]	other results
C[C@@H](O)[C@H]1C(=O)N2C(C(=O)O)=C(S[C@@H]3CN[C@H](CNS(N)(=O)=O)C3)[C@H](C)[C@H]12 [DORIPENEM]	2 (≈ 4.76 µM)	1 (≈ 2.38 µM)	4 (≈ 9.51 µM)	1 (≈ 2.38 µM)	1 (≈ 2.38 µM)	0.5 (≈ 1.19 µM)	1 (≈ 2.38 µM)	< 0.5	1 (≈ 2.38 µM)	< 0.5	1 (≈ 2.38 µM)	2 (≈ 4.76 µM)	< 0.5	1 (≈ 2.38 µM)	< 0.5	< 0.5	8 (≈ 19 µM)	0.5 (≈ 1.19 µM)	< 0.5	
CCN1CCN(C(=O)N[C@@H](C(=O)N[C@@H]2C(=O)N3[C@@H]2SC(C)(C)[C@@H]3C(=O)O)c2ccccc2)C(=O)C1=O [PIPERACILLIN]																				MIC [20]: > 128 µg/mL; MIC [21]: > 128 µg/mL; MIC [22]: > 128 µg/mL; MIC [23]: > 128 µg/mL; MIC [24]: 64 µg/mL; MIC [25]: 64 µg/mL; MIC [26]: > 128 µg/mL; MIC [27]: 64 µg/mL; MIC [28]: > 128 µg/mL; MIC [29]: 64 µg/mL; MIC [30]: 64 µg/mL; MIC [31]: > 128 µg/mL; MIC [32]: > 128 µg/mL; MIC [33]: > 128 µg/mL; MIC [34]: 64 µg/mL; MIC [35]: 64 µg/mL; MIC [36]: > 128 µg/mL; MIC [37]: 64 µg/mL; MIC [38]: > 1 µg/mL
C[C@@H](O)[C@H]1C(=O)N2C(C(=O)O)=C(S[C@@H]3CN[C@H](C(=O)Nc4cccc(C(=O)O)c4)C3)[C@H](C)[C@H]12	8 (≈ 16.8 µM)	4 (≈ 8.41 µM)	32 (≈ 67.3 µM)	4 (≈ 8.41 µM)	16 (≈ 33.6 µM)	4 (≈ 8.41 µM)	8 (≈ 16.8 µM)	1 (≈ 2.1 µM)	8 (≈ 16.8 µM)	1 (≈ 2.1 µM)	16 (≈ 33.6 µM)	16 (≈ 33.6 µM)	2 (≈ 4.21 µM)	16 (≈ 33.6 µM)	8 (≈ 16.8 µM)	0.25 (≈ 0.526 µM)	32 (≈ 67.3 µM)	1 (≈ 2.1 µM)	0.023 (≈ 0.0484 µM)	
